Test results from ChEMBL document CHEMBL4145456, “Synthesis and biological evaluation of novel 2-arylvinyl-substituted naphtho[2,3-d]imidazolium halide derivatives as potent antitumor agents” (Eur J Med Chem, 2018).
The source made the active and inactive calls. The calls are words filed in the database; no cut-off is given here.

Assays:
A-375 [1] = experiment: Antiproliferative activity against human A375 cells after 48 hrs by CellTiter 96 aqueous one solution assay; format: functional, cell-based; conditions: A-375, 48 h
Method in brief: (§1)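 Cells in 10% FBS medium with penicillin/streptomycin at 37°C, 5% CO2, seeded at 3000-10000 per well and precultured 1 day. DMSO stocks (10 mM) were diluted to a 10 µM top working solution, then serially diluted 3-fold in medium. Exposure was 48 h. Read-out was MTS tetrazolium-to-formazan absorbance at 492 nm. IC50 came from a three-parameter logistic fit, mean of three independent experiments.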

PC-3 [2] = experiment: Antiproliferative activity against human PC3 cells after 48 hrs by CellTiter 96 aqueous one solution assay; format: functional, cell-based; conditions: PC-3, 48 h; method in brief: as §1
HeLa = experiment: Antiproliferative activity against human HeLa cells after 48 hrs by CellTiter 96 aqueous one solution assay; format: functional, cell-based; method in brief: as §1
PC-3 [3] = experiment: Induction of apoptosis in human PC3 cells assessed as viable cells at 100 nM after 24 hrs by Annexin V/propidium iodide staining-based FACS analysis (reference value: 97.0%); format: functional; conditions: PC-3, 24 h, read-out: Activity
A-375 [4] = experiment: Induction of apoptosis in human A375 cells assessed as decrease in Bcl-2 expression at 10 to 1000 nM after 48 hrs by Western blot analysis; format: functional, cell-based
Method in brief: (§2)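 A375 cells at 1×10^5 per well were treated for 48 h and lysed in RIPA buffer. Equal protein was run on 12% SDS-PAGE and transferred to PVDF, which was blocked in 5% milk/PBS for 1 h at room temperature. Primary antibodies (survivin, caspase-3, Bcl-2, PARP, p-ERK, total ERK, GAPDH) were used at 1:1000. GAPDH served as loading control.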

A-375 [5] = experiment: Induction of apoptosis in human A375 cells after 24 hrs by Annexin V/propidium iodide staining-based FACS analysis; format: functional, cell-based
A-375 [6] = experiment: Induction of apoptosis in human A375 cells assessed as viable cells at 1000 nM after 24 hrs by Annexin V/propidium iodide staining-based FACS analysis (reference value: 92.2%); format: functional; conditions: A-375, 24 h, read-out: Activity
A-375 [7] = experiment: Induction of apoptosis in human A375 cells assessed as increase in procaspase-3 cleavage at 10 to 1000 nM after 48 hrs by Western blot analysis; format: functional, cell-based; method in brief: as §2
PC-3 [8] = experiment: Induction of apoptosis in human PC3 cells assessed as viable cells at 10 nM after 24 hrs by Annexin V/propidium iodide staining-based FACS analysis (reference value: 97.0%); format: functional; conditions: PC-3, 24 h, read-out: Activity
A-375 [9] = experiment: Induction of apoptosis in human A375 cells assessed as viable cells at 10 nM after 24 hrs by Annexin V/propidium iodide staining-based FACS analysis (reference value: 92.2%); format: functional; conditions: A-375, 24 h, read-out: Activity
A-375 [10] = experiment: Induction of apoptosis in human A375 cells assessed as viable cells at 100 nM after 24 hrs by Annexin V/propidium iodide staining-based FACS analysis (reference value: 92.2%); format: functional; conditions: A-375, 24 h, read-out: Activity
A-375 [11] = experiment: Induction of apoptosis in human A375 cells assessed as decrease in survivin expression at 10 to 1000 nM after 48 hrs by Western blot analysis; format: functional, cell-based; method in brief: as §2
PC-3 [12] = experiment: Induction of apoptosis in human PC3 cells assessed as viable cells at 1 nM after 24 hrs by Annexin V/propidium iodide staining-based FACS analysis (reference value: 97.0%); format: functional; conditions: PC-3, 24 h, read-out: Activity
Mus musculus [13] = experiment: Toxicity in ICR mouse implanted with EAC cells assessed as decrease in thymus index at 0.06 to 0.6 mg/kg, ip qd dosed for 10 consecutive days; format: organism-based; conditions: in vivo
Method in brief: (§3)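 Adult male ICR mice, 6 weeks, 20-25 g, n=7 per group. Given 5×10^6 EAC cells s.c. in the right thigh; cells came from intraperitoneal passage in donor mice. From day 1, dosed i.p. daily for 10 d (0.1 mL/10 g) in saline with 4% DMA and 2% Solutol HS15; vehicle controls included. Spleen and thymus weighed at sacrifice; organ index is organ weight/body weight.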

Mus musculus [14] = experiment: Toxicity in ICR mouse implanted with EAC cells assessed as decrease in spleen index at 0.06 to 0.6 mg/kg, ip qd dosed for 10 consecutive days; format: organism-based; conditions: in vivo; method in brief: as §3
Homo sapiens [15] = organism: Homo sapiens; experiment: Induction of microtubule disruption in human A375 cells assessed as cell shrunk with improper microtubule bundling at 70 nM after 24 hrs by FITC/DAPI staining-based fluorescence assay
Method in brief: (§4)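 A375 cells grown in 96-well plates, 8×10^3 cells/well, exposed to DMSO vehicle or compound for 24 h at 37°C. Cells were washed, then fixed, blocked and permeabilized. They were stained overnight with monoclonal α-tubulin primary antibody, then 3 h with FITC-labelled secondary; nuclei counterstained with DAPI. Imaged on an automated imaging system at 200×. Paclitaxel served as positive control.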

Homo sapiens [16] = organism: Homo sapiens; experiment: Induction of microtubule disruption in human A375 cells assessed as appearance of rounded cell at 70 nM after 24 hrs by FITC/DAPI staining-based fluorescence assay
Method in brief: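 A375 cells at 8×10^3 per well were treated for 24 h at 37°C, then washed, fixed, blocked and permeabilized. They were stained with anti-α-tubulin overnight and a FITC secondary for 3 h, and nuclei were counterstained with DAPI. Automated imaging was at 200×, and rounded cells were scored from morphology.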

Homo sapiens [17] = organism: Homo sapiens; experiment: Induction of microtubule disruption in human A375 cells assessed as cell detachment at 70 nM after 24 hrs by FITC/DAPI staining-based fluorescence assay; method in brief: as §4
Ehrlich = experiment: Antitumor activity against mouse EAC cells implanted in ICR mouse assessed as tumor growth inhibition at 30 mg/kg, ip qd dosed for 10 consecutive days relative to control; conditions: read-out: TGI

SMILES: COCC[n+]1c2c(n(Cc3ccccc3)c1/C=C/C=C/c1ccccc1)C(=O)c1ccccc1C2=O
- IC50 (A-375 [1]): 0.551 µM
- IC50 (PC-3 [2]): 0.212 µM
- IC50 (HeLa): 1.28 µM

SMILES: CC[n+]1c2c(n(C(C)C)c1/C=C/c1cccc(O)c1)C(=O)c1ccccc1C2=O
- IC50 (A-375 [1]): 2.94 µM
- IC50 (PC-3 [2]): 0.14 µM
- IC50 (HeLa): 13 µM

SMILES: CC[n+]1c2c(n(C3CC3)c1/C=C/c1c[nH]c3ccccc13)C(=O)c1ccccc1C2=O
- IC50 (A-375 [1]): 0.891 µM
- IC50 (PC-3 [2]): 0.052 µM
- IC50 (HeLa): 2.05 µM

SMILES: CC[n+]1c2c(n(C(C)C)c1/C=C/c1ccc(C)cc1)C(=O)c1ccccc1C2=O
- viability at 0.1 µM (PC-3 [3]): 75.6%
- Activity (A-375 [4]): Active
- Activity (A-375 [5]): Dose-dependent effect
- IC50 (A-375 [1]): 1.07 µM
- viability at 1 µM (A-375 [6]): 65.7%
- IC50 (PC-3 [2]): 0.022 µM
- Activity (A-375 [7]): Active
- viability at 0.01 µM (PC-3 [8]): 96.5%
- viability at 0.01 µM (A-375 [9]): 88.3%
- viability at 0.1 µM (A-375 [10]): 82.2%
- IC50 (HeLa): 1.12 µM
- Activity (A-375 [11]): Active
- viability at 0.001 µM (PC-3 [12]): 98%

SMILES: COCC[n+]1c2c(n(Cc3ccccc3)c1/C=C/c1c[nH]c3ccccc13)C(=O)c1ccccc1C2=O.[Br-]
- Activity (Mus musculus [13]): Non-Toxic
- Activity (Mus musculus [14]): Non-Toxic

SMILES: CC[n+]1c2c(n(C3CC3)c1/C=C/c1cc(OC)c(OC)c(OC)c1)C(=O)c1ccccc1C2=O
- IC50 (A-375 [1]): 26 µM
- IC50 (PC-3 [2]): 0.143 µM
- IC50 (HeLa): > 30 µM

SMILES: COCC[n+]1c2c(n(Cc3ccccc3)c1/C=C/c1cccc(O)c1)C(=O)c1ccccc1C2=O
- IC50 (A-375 [1]): 0.791 µM
- IC50 (PC-3 [2]): 0.1 µM
- IC50 (HeLa): 4.86 µM

SMILES: CC(=O)O[C@H]1C(=O)[C@@]2(C)[C@H]([C@H](OC(=O)c3ccccc3)[C@]3(O)C[C@H](OC(=O)[C@H](O)[C@@H](NC(=O)c4ccccc4)c4ccccc4)C(C)=C1C3(C)C)[C@]1(OC(C)=O)CO[C@@H]1C[C@@H]2O
- Activity (Homo sapiens [15]): Active
- Activity (Homo sapiens [16]): Active
- Activity (Homo sapiens [17]): Active

SMILES: CC[n+]1c2c(n(C(C)C)c1/C=C/c1c[nH]c3ccccc13)C(=O)c1ccccc1C2=O
- IC50 (A-375 [1]): 0.553 µM
- IC50 (PC-3 [2]): 0.071 µM
- IC50 (HeLa): 6.12 µM

SMILES: COCC[n+]1c2c(n(Cc3ccccc3)c1/C=C/c1ccc(O)c(OC)c1)C(=O)c1ccccc1C2=O
- IC50 (A-375 [1]): 0.536 µM
- IC50 (PC-3 [2]): 0.022 µM
- IC50 (HeLa): 1.13 µM

SMILES: O=P1(N(CCCl)CCCl)NCCCO1 (stereo not drawn) [CYCLOPHOSPHAMIDE ANHYDROUS]
- inhibition in vivo at 30 mg/kg (Ehrlich): 48.9%

SMILES: CC[n+]1c2c(n(C(C)C)c1/C=C/c1ccc(O)c(OC)c1)C(=O)c1ccccc1C2=O
- IC50 (A-375 [1]): 6.58 µM
- IC50 (PC-3 [2]): 0.09 µM
- IC50 (HeLa): > 30 µM

SMILES: CC[n+]1c2c(n(C3CC3)c1/C=C/c1ccc(OC)c(OC)c1)C(=O)c1ccccc1C2=O
- IC50 (A-375 [1]): 8 µM
- IC50 (PC-3 [2]): 0.066 µM
- IC50 (HeLa): 13.5 µM

SMILES: COCC[n+]1c2c(n(Cc3ccccc3)c1C)C(=O)c1ccccc1C2=O
- IC50 (A-375 [1]): 1.14 µM
- IC50 (PC-3 [2]): 0.073 µM
- IC50 (HeLa): 10 µM

SMILES: CC[n+]1c2c(n(C3CC3)c1/C=C/c1ccccc1)C(=O)c1ccccc1C2=O
- IC50 (A-375 [1]): 1.31 µM
- IC50 (PC-3 [2]): 0.038 µM
- IC50 (HeLa): 6.54 µM

SMILES: CC[n+]1c2c(n(C3CC3)c1/C=C/c1cccc([N+](=O)[O-])c1)C(=O)c1ccccc1C2=O
- IC50 (A-375 [1]): 5.36 µM
- IC50 (PC-3 [2]): 0.028 µM
- IC50 (HeLa): 11.3 µM

SMILES: CC[n+]1c2c(n(C(C)C)c1/C=C/c1ccc(O)cc1)C(=O)c1ccccc1C2=O
- IC50 (A-375 [1]): 5.58 µM
- IC50 (PC-3 [2]): 0.072 µM
- IC50 (HeLa): > 30 µM

SMILES: COCC[n+]1c2c(n(Cc3cccc(OC)c3)c1/C=C/c1cccc(O)c1)C(=O)c1ccccc1C2=O
- IC50 (A-375 [1]): 1.12 µM
- IC50 (PC-3 [2]): 0.222 µM
- IC50 (HeLa): 7.33 µM

SMILES: COCC[n+]1c2c(n(Cc3cccc(OC)c3)c1/C=C/c1cc(OC)c(OC)c(OC)c1)C(=O)c1ccccc1C2=O
- IC50 (A-375 [1]): 1 µM
- IC50 (PC-3 [2]): 0.291 µM
- IC50 (HeLa): 7.5 µM

SMILES: COCC[n+]1c2c(n(Cc3cccc(OC)c3)c1/C=C/c1c[nH]c3ccccc13)C(=O)c1ccccc1C2=O
- IC50 (A-375 [1]): 0.353 µM
- IC50 (PC-3 [2]): 0.215 µM
- IC50 (HeLa): 1.37 µM

SMILES: CC[n+]1c2c(n(C3CC3)c1/C=C/c1ccc(O)c(OC)c1)C(=O)c1ccccc1C2=O
- IC50 (A-375 [1]): 13.9 µM
- IC50 (PC-3 [2]): 0.038 µM
- IC50 (HeLa): 18.5 µM

SMILES: CC[n+]1c2c(n(C(C)C)c1/C=C/c1ccc([N+](=O)[O-])cc1)C(=O)c1ccccc1C2=O
- IC50 (A-375 [1]): 1.43 µM
- IC50 (PC-3 [2]): 0.039 µM
- IC50 (HeLa): 9.93 µM
